Active and inactive are the calls of the source. The rule behind the calls is not given here. Where a SMILES comes first, the peptide text is derived from it. [ ]: non-standard residue; d: D form. NMeR = CN[C@@H](CCCNC(=N)N)C(=O)O; NMeS = CN[C@@H](CO)C(=O)O
Experiments:
[1] = Proteolytic stability of compound in human plasma assessed as protease-mediated degradation by measuring compound remaining at 200 uM incubated for 30 mins by UHPLC analysis; assay type: ADME, cell-free; settings: read-out: Stability
Summary of the method: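 Compound (200 μM final, dissolved in water) incubated in human serum at 37 °C for 30 min. Samples every 5 min quenched 1:1 with 6% TCA and centrifuged. Supernatant analysed by UHPLC (UV 223 nm) for intact compound; cleavage sites identified by MS.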

[2] = Cytotoxicity in HEK293T cells assessed as cell viability at 100 uM incubated for 24 hrs by MTT assay relative to control; assay type: toxicity, cell-based, HEK-293T; settings: human, read-out: Activity
Summary of the method: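 HEK293T cells grown in complete medium for 2 days, then the medium was replaced with compound at 1, 10, 25, 50 or 100 μM for 24 h. MTT was added, formazan dissolved in DMSO, and absorbance read at 570 nm. Mean of three biological replicates, compared with untreated control.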

HEK-293T [3] = assay: Cytotoxicity in HEK293T cells assessed as cell viability at 1 to 10 uM incubated for 24 hrs by MTT assay relative to control; assay type: toxicity, cell-based; settings: human, dose 1-10 µM
Summary of the method: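 HEK293T cells grown 2 days, then medium replaced with compound at 1, 10, 25, 50 or 100 μM for 24 h. MTT added, formazan dissolved in DMSO, absorbance read at 570 nm. Mean of three biological replicates vs control, one-way ANOVA.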

HEK-293T [4] = assay: Cytotoxicity against HEK293T cells assessed as cell viability at 10 uM measured after 3 hrs by Hoechst 33342 staining based analysis; assay type: toxicity; settings: human
Summary of the method: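 HEK293T cells in DMEM/10% FBS, seeded 3 × 10^4 per well and grown 48 h, then given 10 μM NBD-labelled modulators for 3 h. Hoechst 33342 added for the final 30 min. Cells washed with PBS and imaged by fluorescence microscopy (NBD and Hoechst channels). Three independent replicates.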

Primary cortical neuron = assay: Activation of 20S proteasome in mouse Primary cortical neuron cells assessed as reduction in alpha-synuclein level at 2.5 uM incubated for 7 days; assay type: cell-based; settings: filed as activator, time 7.0 day
Summary of the method: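 E16–E17 CD1 mouse cortical neurons cultured in Neurobasal A with B-27 and GlutaMAX. Treated at DIV7 with 2.5 μM activator for 7 days; lysed at DIV14, protein by BCA. α-Synuclein quantified by Simple Western Jess automated immunoblot with total-protein normalization. n = 3 biological replicates.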

[5] = Permeability of compound in PBS incubated for 22 hrs by PAMPA-BBB assay; assay type: ADME
Summary of the method: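 PAMPA-BBB with a 2% porcine brain lipid membrane. Compounds were diluted from 10 mM aqueous stocks to 500 μM in 0.1 M PBS containing 5% DMSO and incubated 22 h at 37 °C with shaking at 250 rpm. Read-out was fluorescence after reaction with 0.02% fluorescamine (absorbance at 290 nm for propranolol). Pe calculated as linear permeation velocity. Three biological replicates.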

Hippocampal neuron [6] = assay: Neuroprotective activity in mouse Hippocampal neuron cells assessed as increase in cell number at 0.5 to 5 uM pretreated with preformed fibrils followed by compound treatment measured after 7 days by DAPI staining/NeuN protein immunostaining analysis; assay type: functional, cell-based; settings: dose 0.5-5 µM, time 7.0 day
Hippocampal neuron [7] = assay: Neuroprotective activity in mouse Hippocampal neuron cells assessed as decrease in Lewy body-like aggregates at 0.5 to 2.5 uM pretreated with alpha-synuclein followed by compound addition measured after 7 days by immunostaining analysis; assay type: functional, cell-based; settings: dose 0.5-2.5 µM, time 7.0 day
Summary of the method: (§1)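 E16.0 mouse hippocampal neurons, 25,000 per well, poly-L-lysine coated, Neurobasal/B27. Day 8: sonicated mouse α-synuclein PFFs added (2.5 μg/mL final; PBS for controls). Modulator (0.5 or 2.5 μM) added 1 h later. Day 15: PFA fixation; immunostaining for pS129-αsyn and NeuN plus DAPI; automated imaging. 3 biological, 9–11 technical replicates.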

Hippocampal neuron [8] = assay: Activation of 20S proteasome in mouse Hippocampal neuron cells assessed as reduction in alpha-synuclein aggregation measured after 7 days by DAPI staining based immunofluorescence analysis; assay type: cell-based; settings: filed as activator, dose 0.5-5 µM, time 7.0 day
Hippocampal neuron [9] = assay: Neuroprotective activity in mouse Hippocampal neuron cells assessed as neuron viability at 0.5 to 2.5 uM pretreated with alpha-synuclein followed by compound addition measured after 7 days by immunostaining analysis; assay type: functional, cell-based; settings: dose 0.5-2.5 µM, time 7.0 day; summary of the method: as §1
[10] = target: T1, 20S proteasome (Homo sapiens) (UniProt P49721+P20618+P28074+P28062+P28065+P28072+P25786+P25787+P25788+P25789+P28066+P60900+O14818+Q8TAA3+P40306+A5LHX3+P49720+P28070+Q99436); assay: Activation of human 20S proteasome assessed as alpha-synuclein degradation by measuring residual activity at 10 uM by SDS-PAGE analysis relative to control; assay type: protein-complex assay; settings: filed as activator, time 1.5 hrs
[11] = target: T1, 20S proteasome (Homo sapiens); assay: Activation of human 20S proteasome assessed as tau degradation at 10 uM by SDS-PAGE analysis relative to control; assay type: protein-complex assay; settings: filed as activator, time 1.5 hrs
[12] = target: T1, 20S proteasome (Homo sapiens); assay: Activation of 20S proteasome chymotrypsin-like activity in HEK293T cell lysate using Suc-LLVY-AMC as substrate assessed as fold increase in activity at 5 uM by fluorescence based analysis relative to control; assay type: subcellular; settings: filed as activator
Summary of the method: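 Chymotrypsin-like activity read with Suc-LLVY-AMC. 1 μM bortezomib as negative control. Fold activity vs vehicle control; at least three independent replicates, one-way ANOVA with Tukey.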

[13] = target: T1, 20S proteasome (Homo sapiens); assay: Activation of human erythrocyte-derived 20S proteasome chymotrypsin-like activity using Suc-LLVY-AMC as substrate assessed as fold increase in activity at 1 uM measured every two mins for 60 mins by fluorescence based analysis relative to control; settings: filed as activator
Summary of the method: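 h20S proteasome 0.002 mg/mL (2.8 nM) in 50 mM Tris/HCl pH 8.0, 2% DMSO final. Suc-LLVY-AMC 100 μM final. Modulators 1.0–50 μM (TAT/6R constructs 0.5–10 μM). AMC fluorescence ex 380/em 460 nm read every 2 min for 60 min at 37 °C. Activity relative to DMSO-treated latent proteasome (100%); ≥3 replicates.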

[14] = target: T1, 20S proteasome (Homo sapiens); assay: Activation of human erythrocyte-derived 20S proteasome trypsin-like activity using Boc-LRR-AMC as substrate at 0.5 to 10 uM measured every two mins for 60 mins by fluorescence based analysis; settings: filed as activator, dose 0.5-10 µM
[15] = target: T1, 20S proteasome (Homo sapiens); assay: Activation of human erythrocyte-derived 20S proteasome using Dabcyl-EDANS as FRET-type substrate at 1.0 to 50 uM measured every two mins for 60 mins by fluorescence based analysis; assay type: cell-based; settings: filed as activator, dose 1-50 µM
Summary of the method: (§2)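 Latent human 20S proteasome (0.002 mg/mL, 2.8 nM) in 50 mM Tris/HCl pH 8.0 with 2% DMSO. AMC substrates at 100 μM final (ex 380/em 460 nm); Dabcyl-EDANS at 15 μM final (ex 335/em 493 nm). Modulators at 1.0–50 μM; TAT- or 6R-containing constructs at 0.5–10 μM. Read every 2 min for 60 min at 37 °C. Activity relative to DMSO-treated proteasome (100%). ≥3 independent replicates.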

[16] = target: T1, 20S proteasome (Homo sapiens); assay: Activation of human erythrocyte-derived 20S proteasome chymotrypsin-like activity using Suc-LLVY-AMC as substrate at 1.0 to 50 uM measured every two mins for 60 mins by fluorescence based analysis; settings: filed as activator, dose 1-50 µM
[17] = target: T1, 20S proteasome (Homo sapiens); assay: Activation of human erythrocyte-derived 20S proteasome using Dabcyl-EDANS as FRET-type substrate at higher concentration measured every two mins for 60 mins by fluorescence based analysis; assay type: cell-based; settings: filed as activator; summary of the method: as §2
[18] = target: T1, 20S proteasome (Homo sapiens); assay: Activation of human erythrocyte-derived 20S proteasome trypsin-like activity using Boc-LRR-AMC as substrate at 1.0 to 50 uM measured every two mins for 60 mins by fluorescence based analysis; settings: dose 1-50 µM
[19] = target: T1, 20S proteasome (Homo sapiens); assay: Activation of human erythrocyte-derived 20S proteasome caspase-like activity using Z-LLE-AMC as substrate at 1.0 to 50 uM measured every two mins for 60 mins by fluorescence based analysis; settings: filed as activator, dose 1-50 µM; summary of the method: as §2
[20] = Effect on secondary structure of drug in water at 2 mg/ml assessed as alpha-helical conformation by CD analysis; assay type: physicochemical; settings: buffer

| Compound | remaining at 0.5 h, 200 µM [1] | Activity (HEK-293T [3]) | Activity (HEK-293T [4]) | Activity (Primary cortical neuron) | permeability [5] | Activity (Hippocampal neuron [6]) | Activity (Hippocampal neuron [7]) | Activity (Hippocampal neuron [9]) | other results |
| --- | --- | --- | --- | --- | --- | --- | --- | --- | --- |
| C[C@@H](O)[C@H](NC(=O)[C@H](Cc1ccccc1)NC(=O)[C@H](Cc1ccc(O)cc1)NC(=O)CN(CCCCN)C(=O)[C@H](CCCNC(=N)N)NC(=O)[C@H](CCCNC(=N)N)NC(=O)[C@H](CCCNC(=N)N)NC(=O)[C@H](CCNC(=N)N)NC(=O)[C@H](CCCNC(=N)N)NC(=O)[C@@H](N)CCCNC(=N)N)C(=O)NCC(=O)N[C@@H](CO)C(=O)N[C@@H](CCCCN)C(=O)N[C@@H](CC(=O)O)C(=O)N[C@@H](Cc1c[nH]c2ccccc12)C(=O)N[C@@H](CCCNC(=N)N)C(=O)N[C@@H](CO)C(=O)N[C@@H](Cc1ccc(O)cc1)C(=O)N[C@@H](Cc1ccc(O)cc1)C(=O)N[C@@H](CO)C(=O)O | > 60% | Non-toxic | Non-toxic | Active | Permeable | Active | Active | Active | viability at 24 h, 100 µM [2]: ~50%; Activity (Hippocampal neuron [8]): Dose-dependent-effect |
| C[C@@H](O)[C@H](NC(=O)[C@H](Cc1ccccc1)NC(=O)[C@H](Cc1ccc(O)cc1)NC(=O)CN(CCCCN)C(=O)[C@H](CCCNC(=N)N)NC(=O)[C@H](CCCNC(=N)N)NC(=O)[C@H](CCCNC(=N)N)NC(=O)[C@H](CCC(N)=O)NC(=O)[C@H](CCCNC(=N)N)NC(=O)[C@H](CCCNC(=N)N)NC(=O)[C@H](CCCCN)NC(=O)[C@H](CCCCN)NC(=O)[C@@H](N)CCCNC(=N)N)C(=O)NCC(=O)N[C@@H](CO)C(=O)N[C@@H](CCCCN)C(=O)N[C@@H](CC(=O)O)C(=O)N[C@@H](Cc1c[nH]c2ccccc12)C(=O)N[C@@H](CCCNC(=N)N)C(=O)N[C@@H](CO)C(=O)N[C@@H](Cc1ccc(O)cc1)C(=O)N[C@@H](Cc1ccc(O)cc1)C(=O)N[C@@H](CO)C(=O)O | > 60% | Non-toxic | Non-toxic | Active | Permeable | Active | Active | Active | Activity [10]: < 40%; Activity [11]: > 90%; fold change (FC) [12]: 4; fold change (FC) [13]: 16; Activity [14]: Active |
| C[C@@H](O)[C@H](NC(=O)[C@H](Cc1ccccc1)NC(=O)[C@H](Cc1ccc(O)cc1)NC(=O)[C@@H](N)CCCCN)C(=O)NCC(=O)N[C@@H](CO)C(=O)N[C@@H](CCCCN)C(=O)N[C@@H](CC(=O)O)C(=O)N[C@@H](Cc1c[nH]c2ccccc12)C(=O)N(C)[C@@H](CCCNC(=N)N)C(=O)N(C)[C@@H](CO)C(=O)N[C@@H](Cc1ccc(O)cc1)C(=O)N[C@@H](Cc1ccc(O)cc1)C(=O)N[C@@H](CO)C(=O)O (H-KYFTGSKDW[NMeR][NMeS]YYS-OH) |  |  |  |  |  |  |  |  | Activity [15]: Active; Activity [16]: Active; Lower Capacity Of Activation Is Observed; Activity [17]: Active; Activity [18]: inactive; Activity [19]: Moderate_effect; Activity [20]: Active |

— ChEMBL document CHEMBL6134855, “Peptidomimetics Activating the Proteasome: A New Perspective for Parkinson's Treatment” (J Med Chem, 2025)
